MIN6 prolif: MIN6 beta-cell proliferation induction | MIN6 cells proliferation, ATPlite luminescence, 48 h; cells starved in 0.2% serum; 100% = growth in 10% serum | AID 2380 | proliferation, % at 10 µM | 330,000 compounds, 0.29% hits;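 active = compounds whose signal lies at least 3.5 SD above the mean of all wells on their plate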
hiPSC survival: increases survival of single human iPS cells; AID 602274; hiPSC single-cell survival, ATPlite luminescence; 100% = ROCK inhibitor wells, 0% = DMSO; 360,000 compounds, 0.044% hits; survival enhancement, % at 20 µM; in the data active = survival enhancement above about 18%;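 note: cells exposed to compounds for 16 hours before the ATP read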
CRFBP-R2 agonist: agonists of human CRF-binding protein/CRF-R2 receptor complex; 350,000 compounds, 0.46% hits; HEK293 CRF-R2/CRF-BP, calcium dye fluorescence (FLIPR); percent of saturating CRF peptide response; activation, % at 13.2 µM;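 active = activation of at least 50%, plus an integration ratio under a set limit after plate pattern correction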
UCH37 DUB inh: blocks the human deubiquitinase UCH37; 330,000 compounds, 0.33% hits; Q9Y5K5; purified proteasome/UCH37, Ub-AMC cleavage fluorescence; inhibition, % (test concentration not listed);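 active = mean inhibition over replicate wells above about 20%, limit read from the data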
Target sequence (Q9Y5K5 whole entry, looked up): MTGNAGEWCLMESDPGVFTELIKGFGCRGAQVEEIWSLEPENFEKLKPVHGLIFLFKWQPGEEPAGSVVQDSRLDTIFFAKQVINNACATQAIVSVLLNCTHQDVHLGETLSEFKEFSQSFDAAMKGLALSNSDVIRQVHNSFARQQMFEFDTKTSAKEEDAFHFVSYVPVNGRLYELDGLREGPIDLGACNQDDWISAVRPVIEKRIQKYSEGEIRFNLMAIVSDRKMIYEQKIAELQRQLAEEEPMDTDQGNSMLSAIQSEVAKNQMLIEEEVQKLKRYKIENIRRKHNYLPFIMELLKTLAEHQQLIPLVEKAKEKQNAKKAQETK
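Material: human UCH37 enzyme supplied as purified proteasome complex. Measure: % inhibition of Ub-AMC cleavage fluorescence. Medium: pH 7.4 Tris-HCl (50 mM) with ovalbumin, ATP-MgCl2, DTT. Times: 30 min preincubation with enzyme, 25 min cleavage at room temperature. Detection: AMC fluorescence intensity at 355/460 nm.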
H9c2 protect: myocardial damage modulation in H9c2 cells; H9c2 cardiomyocytes, H2O2 injury protection, ATPLite, 2 h; protection from H2O2 cell death, % at 20 µM; 360,000 compounds, 0.63% hits;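 active = compounds giving at least 50% protection of heart cells from peroxide-induced death in the single-dose screen, raw or plate-pattern-corrected value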
CRFBP-R2 block: blocks CRF-induced signaling of the CRF-BP/CRF-R2 complex; HEK293 CRF-R2/CRF-BP, CRF-induced calcium fluorescence; inhibition, % at 11.8 µM; 350,000 compounds, 0.59% hits; AID 588475;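 active = inhibition of the ligand-induced calcium signal above about 50% at the single tested concentration, limit read from the data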
A number is an active result; n = inactive; x = no result given. Hits are enriched below; roughly 2.1% of the tested compounds scored in any of these assays.

SMILES	MIN6 prolif	hiPSC survival	CRFBP-R2 agonist	UCH37 DUB inh	H9c2 protect	CRFBP-R2 block
Cc1ccc(C(=O)ON=C2CCS(=O)(=O)c3sccc32)cc1	x	x	x	n	x	x
COc1ccc(N2C(=O)c3ccccc3NC2c2ccc(OC)c(CSc3ccccn3)c2)cc1 (stereo unspecified)	n	n	n	n	n	n
COc1ccccc1C(=O)NCC(=O)NNc1ncnc(N)c1[N+](=O)[O-]	n	x	x	x	x	x
O=C(NN=Cc1cccs1)c1cc(-c2ccncc2)nc2ccccc12	x	x	x	n	x	x
CCOc1ccccc1C(=O)NC(C(=O)OCC(=O)NNC(=O)c1cccs1)C(C)C (stereo unspecified)	x	n	n	x	n	n
N=C1/C(=C\c2coc3ccc(O)cc3c2=O)C(=O)N=C2SC=CN12	n	n	152	n	n	n
CCCCCc1nc(N)c(C#N)c(-c2ccco2)c1CCCC	n	n	n	n	n	n
O=C(Nc1ccc(N2CCOCC2)c(Cl)c1)c1cc2ccccc2o1	n	n	n	n	n	n
CCOC(=O)c1ccc(CNC(=O)Cn2nnc(-c3ccccc3)n2)o1	n	n	143	n	n	n
CNC(=O)CN(C1CCCCC1)S(=O)(=O)c1ccc(F)cc1	n	n	n	n	n	56
COc1ccc(C=NNC(=O)COc2ccccc2Cl)cc1Cn1nc(C)cc1C	x	x	x	n	x	x
CCN(CC)c1ccc(C=NO)cc1	x	x	x	n	x	x
Nc1ncnc(NNC(=O)CNC(=O)c2c(F)cccc2Cl)c1[N+](=O)[O-]	n	n	n	n	n	101
CCc1ccc(NC(=O)C(=O)NN=C(C)CC(=O)NCc2ccc(Cl)cc2)cc1	x	x	x	n	x	x
O=C1C(=O)N(CCCN2CCOCC2)C(c2ccc(F)cc2)/C1=C(/O)c1ccccc1 (stereo unspecified)	n	n	n	23.1	n	n
Cc1ccc2c(c1)c(/C=C/c1cc[n+](C)cc1)c(C)n2C	n	n	52.6	x	n	n
CCCCOc1ccccc1C1C(C(=O)OC)=CN(CC)C=C1C(=O)OC	n	n	n	n	n	59
CNc1nc(Cl)nc(Nc2ccccc2)n1	n	n	n	n	n	103
CCOC(=O)C1=NN(C(=O)c2ccco2)C2(CC2)C1	n	n	n	n	72	n
O=C(Nc1nnc(C2=COCCO2)o1)c1ccc(Cl)cc1	n	n	n	n	n	n
NC(=S)NN=Cc1ccc(-n2nncc2-c2ccc(Cl)cc2)cc1	x	x	x	n	x	x
Cc1cccc(NC(=O)CN2C(=O)S/C(=C\c3ccc(O)c([N+](=O)[O-])c3)C2=O)c1	n	n	n	n	n	n
CN(C)C(=NS(=O)(=O)c1ccccc1)c1ccc([N+](=O)[O-])cc1	x	x	x	n	x	x
CN(C)S(=O)(=O)N1CCC(Oc2cccc(C(=O)NCCC3=CCCCC3)c2)CC1	n	n	n	22	n	n
COc1cc(/C=C2\SC(=S)N(NS(=O)(=O)c3ccc(C)cc3)C2=O)ccc1O	n	n	59.0	n	n	n
SMILES	MIN6 prolif	hiPSC survival	CRFBP-R2 agonist	UCH37 DUB inh	H9c2 protect	CRFBP-R2 block
Cc1nn(-c2ccccc2)c2nc(C(F)(F)F)[nH]c(=O)c12	n	n	n	n	n	n
CCOC(=O)c1ccc(NC(=O)c2nc[nH]c2C(=O)NCCCCCNC(=O)OC(C)(C)C)cc1	n	n	n	n	79.2	n
Cc1noc(C)c1COC(=O)Cc1ccc(Cl)cc1	n	n	n	n	n	n
O=C(N/N=C/c1sc(N2CCOCC2)nc1-c1ccccc1)c1cccc(S(=O)(=O)N2CCOCC2)c1	n	n	n	x	53.7	n
O=[N+]([O-])c1ccc(C=NNc2ccnc3cc(Cl)ccc23)o1	x	x	x	n	x	x
CN(C)/C(CN1CCN(C=O)CC1)=C1\N=C(c2ccccc2)OC1=O	n	n	n	20	n	n
O=C1NC(=S)S/C1=C/c1ccc(Oc2cnccn2)cc1	n	n	n	n	n	n
COc1cc(CN2C[C@@H](CO)O[C@@H](n3cnc4c(Nc5ccccc5)ncnc43)C2)cc(OC)c1OC	x	n	x	x	79	x
C/C(C=NNC(=O)c1cccnc1)=C\c1ccccc1	x	x	x	n	x	x
O=C(NCCc1cccc(C(F)(F)F)c1)C1CCC(=O)N(CCc2cccc(F)c2)C1 (stereo unspecified)	n	n	n	n	n	n
C[C@@H]1CN([C@@H](C)CO)C(=O)c2cc(Br)cnc2O[C@H]1CN(C)C(=O)C1CC1	x	20	n	x	n	n
CCOc1cc(CNc2ccc3[nH]c(=O)[nH]c3c2)ccc1OCC(=O)NC(C)(C)C	n	n	n	n	57	n
O=C(Cc1ccccc1)NN=Cc1ccc(-c2ccc([N+](=O)[O-])cc2)o1	x	x	x	n	x	x
O=S(=O)(/N=C(\c1ccc(F)cc1)N1CCOCC1)c1ccccc1	x	n	50	x	n	n
COc1ccc(CCN2C(=O)CC(Cc3ccccc3)C2=O)cc1OC (stereo unspecified)	n	n	n	n	n	79
C/C(=N\NC(=O)c1cccnc1)c1ccc(OC2OCCOC2Oc2ccc(/C(C)=N/NC(=O)c3cccnc3)cc2)cc1 (stereo unspecified)	n	n	n	x	53	n
COc1cccc(/C=C2\C(=O)C(=O)c3ccccc32)c1	n	n	n	n	n	76
Cc1cc(C)n(CC(=O)NN=Cc2ccc3c(c2)OCO3)n1	x	x	x	n	x	x
Cc1ccc(NC(=O)c2ccccc2O)cc1	n	n	n	n	n	n
Cc1cc(C)c(OCCN(C)Cc2ccccc2)c(Br)c1	n	n	n	n	n	87
CSCC[C@H](NC(=O)c1cccc(S(=O)(=O)N2CCN(C)CC2)c1)c1nc2ccccc2[nH]1	n	n	71.4	n	n	n
O=C1C2C(C(=O)N1N=Cc1ccco1)C1C=CC2C12CC2 (stereo unspecified)	x	x	x	n	x	x
COc1ccc(C(=O)NC(Oc2ccccc2)C(Cl)(Cl)Cl)cc1 (stereo unspecified)	n	n	n	n	n	112.8
CN(C)c1ccc(C=NN=C2SC(CC(=O)O)C(=O)N2c2ccc(O)cc2)cc1 (stereo unspecified)	x	x	x	n	x	x
CCOC(=O)c1ccc(NC(=S)N2CCSC2c2ccc(Cl)cc2)cc1 (stereo unspecified)	x	n	120	n	n	n
COc1ccc(N2C(=O)/C(=C/N(C)C)NC2=S)cc1	n	n	n	22.5	n	n
COc1ccccc1-c1cc(C(=O)NN=Cc2sccc2C)c2ccccc2n1	x	x	x	n	x	x
CCOc1cc(C(=O)NCC(=O)NN=Cc2sccc2C)cc(OCC)c1OCC	x	x	x	n	x	x
CC(C)Cn1cnc2c(SCc3ccccc3)nc(N)nc21	x	n	n	n	n	68

Screening results from PubChem BioAssay.
